Calls of active or inactive are those of the source. No cut-off for these calls is given here.
Legend:
[1] = target: T1, Polyunsaturated fatty acid 5-lipoxygenase (Homo sapiens, UniProt P09917); experiment: Inhibition of human recombinant 5-LOX expressed in Escherichia coli BL21 using arachidonic acid as substrate assessed as LTB4 formation preincubated for 15 mins measured after 10 mins by HPLC analysis
T1 sequence (P09917 whole entry): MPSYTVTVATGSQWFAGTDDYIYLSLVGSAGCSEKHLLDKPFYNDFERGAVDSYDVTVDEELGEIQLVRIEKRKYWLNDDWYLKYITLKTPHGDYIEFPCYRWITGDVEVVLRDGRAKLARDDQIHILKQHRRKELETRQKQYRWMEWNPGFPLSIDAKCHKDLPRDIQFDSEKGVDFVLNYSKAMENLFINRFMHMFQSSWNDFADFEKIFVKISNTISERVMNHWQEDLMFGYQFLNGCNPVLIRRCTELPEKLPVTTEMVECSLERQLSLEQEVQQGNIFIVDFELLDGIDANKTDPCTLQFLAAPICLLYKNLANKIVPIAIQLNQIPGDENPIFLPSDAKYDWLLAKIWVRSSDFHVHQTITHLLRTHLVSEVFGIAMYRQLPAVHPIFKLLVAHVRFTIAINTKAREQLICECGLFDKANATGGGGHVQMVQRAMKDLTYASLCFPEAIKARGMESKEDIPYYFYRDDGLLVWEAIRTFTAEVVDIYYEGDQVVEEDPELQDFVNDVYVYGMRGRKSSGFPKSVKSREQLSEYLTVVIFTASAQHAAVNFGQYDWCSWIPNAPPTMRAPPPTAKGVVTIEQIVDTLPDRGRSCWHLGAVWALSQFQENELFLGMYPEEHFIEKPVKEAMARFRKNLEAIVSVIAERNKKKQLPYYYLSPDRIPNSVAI
Method in brief: (§1)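 Human recombinant 5-LOX expressed in E. coli BL21 (pT3-5LO) at 37 °C, purified, and used immediately. 0.5 µg enzyme in PBS/EDTA preincubated with compound for 15 min at 4 °C, then prewarmed 30 s at 37 °C. Reaction started with 2 mM CaCl₂ plus 20 µM arachidonic acid, run 10 min at 37 °C, and metabolites analyzed by HPLC. Mean ± S.E.M., n = 3–4.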

[2] = target: T1, Polyunsaturated fatty acid 5-lipoxygenase; experiment: Inhibition of 5-LOX in human intact polymorphonuclear leukocytes preincubated for 15 mins with CaCl2, A23187 measured after 10 mins by HPLC analysis
Method in brief: (§2)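 Human PMNL isolated from blood of healthy adult donors. 5 × 10⁶ cells in 1 ml PG buffer preincubated with compound for 15 min at 37 °C, then stimulated with 1 mM CaCl₂ plus 2.5 µM A23187. After 10 min at 37 °C, stopped with methanol, centrifuged, and supernatant products analyzed by HPLC. Mean ± S.E.M., n = 3–4.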

[3] = target: T2, Polyunsaturated fatty acid 5-lipoxygenase (Homo sapiens) (UniProt P09917); experiment: Inhibition of human recombinant 5-LOX expressed in Escherichia coli BL21 using arachidonic acid as substrate assessed as remaining enzyme activity by measuring LTB4 formation at 1 uM preincubated for 15 mins measured after 10 mins by HPLC analysis; method in brief: as §1
T2 sequence (whole entry): T1 sequence (P09917 whole entry)

[4] = target: T2, Polyunsaturated fatty acid 5-lipoxygenase (Homo sapiens); experiment: Inhibition of human recombinant 5-LOX expressed in Escherichia coli BL21 using arachidonic acid as substrate assessed as remaining enzyme activity by measuring LTB4 formation at 10 uM preincubated for 15 mins measured after 10 mins by HPLC analysis; method in brief: as §1
[5] = target: T2, Polyunsaturated fatty acid 5-lipoxygenase (Homo sapiens); experiment: Inhibition of 5-LOX in human intact polymorphonuclear leukocytes assessed as remaining enzyme activity at 10 uM preincubated for 15 mins with CaCl2, A23187 measured after 10 mins by HPLC analysis; method in brief: as §2
Prostaglandin E synthase = target: T3, Prostaglandin E synthase (Homo sapiens, UniProt O14684); experiment: Inhibition of IL-1beta-activated m-PGES-1 in microsome of human A549 cells assessed as PGE2 formation preincubated for 15 mins followed by PGH2 addition measured after 1 min by RP-HPLC analysis; type: cell-based
T3 sequence (O14684 whole entry): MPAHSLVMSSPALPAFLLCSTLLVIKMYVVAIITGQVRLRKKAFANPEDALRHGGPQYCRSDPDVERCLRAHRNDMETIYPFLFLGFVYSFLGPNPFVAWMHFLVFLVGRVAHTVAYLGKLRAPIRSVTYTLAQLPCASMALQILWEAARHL
Method in brief: (§3)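 Microsomes from A549 cells prepared by sonication and differential centrifugation (10,000 g, then 174,000 g), stored at −80 °C. Diluted in 0.1 M potassium phosphate pH 7.4 with 2.5 mM glutathione and preincubated with compound (DMSO vehicle, 1% final) 15 min at 4 °C. Started with 20 µM PGH₂ (final), run 1 min at 4 °C, stopped with FeCl₂/citric acid plus 11β-PGE₂ internal standard. PGE₂ isolated by C18 SPE and quantified by RP-HPLC with UV at 195 nm. IC50 from three determinations at 0.1, 1 and 10 µM.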

Mus musculus [6] = experiment: Antiinflammatory activity in ICR mouse assessed as reduction in carrageenan-induced paw oedema volume at 4 mg/kg, ip administered 30 mins before carrageenan challenge measured after 4 hrs by hydroplethysmometer; type: functional; parameters: scale not given: the % may be the effect or the level left
Method in brief: (§4)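 Male ICR mice, 8 weeks, housed 5 per cage with 12:12 h light:dark cycle, 22 ± 1 °C, 60 ± 10% humidity, acclimatized at least 1 week. Compounds given i.p. (1–4 mg/kg; zileuton reference 20 mg/kg) 30 min before intraplantar carrageenan. Hind paw volume increase (oedema) followed for 6 h versus vehicle-treated group. Mean ± SEM, n = 6–8 per group.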

Mus musculus [7] = experiment: Antiinflammatory activity in ICR mouse assessed as reduction in carrageenan-induced paw oedema volume at 1 to 4 mg/kg, ip administered 30 mins before carrageenan challenge measured after 2 to 4 hrs by hydroplethysmometer relative to vehicle-treated control; type: functional, organism-based; method in brief: as §4
[8] = target: T4, Prostaglandin E synthase (Homo sapiens) (UniProt O14684); experiment: Inhibition of IL-1beta-activated m-PGES-1 in microsome of human A549 cells assessed as remaining enzyme activity by measuring PGE2 formation at 10 uM preincubated for 15 mins followed by PGH2 addition measured after 1 min by RP-HPLC analysis; type: cell-based; method in brief: as §3
T4 sequence (whole entry): T3 sequence (O14684 whole entry)

[9] = target: T4, Prostaglandin E synthase (Homo sapiens); experiment: Inhibition of IL-1beta-activated m-PGES-1 in microsome of human A549 cells assessed as PGE2 formation at 10 uM preincubated for 15 mins followed by PGH2 addition measured after 1 min by RP-HPLC analysis; type: cell-based; method in brief: as §3
Mus musculus [10] = experiment: Antiinflammatory activity in ICR mouse assessed as reduction in carrageenan-induced paw oedema volume at 20 mg/kg, ip administered 30 mins before carrageenan challenge measured after 0 to 6 hrs by hydroplethysmometer; type: functional; parameters: scale not given: the % may be the effect or the level left; method in brief: as §4

IC50 [1] [µM]	IC50 [2] [µM]	SMILES	also measured
> 10	> 10	CCOC(=O)c1c(CSc2ccccc2Cl)n(C)c2c1cc(OC)c1ccccc12	Activity [4]: 98.7%; Activity [5]: 97.6%
> 1	0.257	CCOC(=O)c1c(CSc2cccc(Cl)c2)[nH]c2c1cc(O)c1ccccc12	Activity [3]: 63.8%
0.93	0.237	CCOC(=O)c1c(CSc2ccc(Cl)c(Cl)c2)[nH]c2c1cc(O)c1ccccc12	
> 1	0.29	CCOC(=O)c1c(CSc2cc(C)cc(C)c2)[nH]c2c1cc(O)c1ccccc12	Activity [3]: 63%
2.04	1.26	CCOC(=O)c1c(CSc2ccccc2Cl)[nH]c2c1cc(OCC)c1ccccc12	
0.17	0.19	CCOC(=O)c1c(CSc2c(Cl)cccc2Cl)[nH]c2c1cc(O)c1ccccc12	IC50 (Prostaglandin E synthase): 1.33 µM; Activity (Mus musculus [7]): inactive; Activity (Mus musculus [6]): 9.1%

Further lines, the molecule ahead of its results:

SMILES	IC50 [1] [µM]	IC50 [2] [µM]	also measured
CCOC(=O)c1c(CSc2ccccc2C)[nH]c2c1cc(O)c1ccccc12	0.33	0.255	
CCOC(=O)c1c(CSc2cccc(Cl)c2Cl)[nH]c2c1cc(O)c1ccccc12	> 1	0.657	Activity [3]: 72%
CCOC(=O)c1c(CSc2ccccc2Cl)n(C)c2c1cc(O)c1ccccc12	> 10	> 10	Activity [4]: 81.4%; Activity [5]: 61.9%
CCOC(=O)c1c(CSc2ccccc2Cl)n(CC)c2c1cc(OCC)c1ccccc12	> 10	> 10	Activity [4]: 99.4%; Activity [5]: 95.5%
CCOC(=O)c1c(CSc2c(C)cccc2C)[nH]c2c1cc(O)c1ccccc12	> 1	0.17	Activity [3]: 65.9%
CCOC(=O)c1c(CSc2c(C)cc(C)cc2C)[nH]c2c1cc(O)c1ccccc12	0.2	0.37	IC50 (Prostaglandin E synthase): 1.93 µM; Activity (Mus musculus [6]): 77.4%
CCOC(=O)c1c(CSc2cc(Cl)cc(Cl)c2)[nH]c2c1cc(O)c1ccccc12	0.22	0.24	IC50 (Prostaglandin E synthase): 13.8 µM; Activity (Mus musculus [7]): Active; Activity (Mus musculus [6]): 60%
CCOC(=O)c1c(CSc2c(C)cc(C)cc2C)n(C)c2ccc(O)cc12			Activity [8]: 87.3%; inhibition [9]: 27.8%; Activity (Mus musculus [6]): 60.9%
CCOC(=O)c1c(CSc2ccccc2Cl)[nH]c2c1cc(OC)c1ccccc12	1.74	1.15	
CC(c1cc2ccccc2s1)N(O)C(N)=O (configuration not stated) [ZILEUTON]			Activity (Mus musculus [10]): 38.2%
CCOC(=O)c1c(CSc2ccccc2Cl)[nH]c2c1cc(O)c1ccccc12	0.82	0.182	
